Values after ≈ are worked out from the molar mass of the structure shown.
Tests used:
[1] = cited from earlier work
[2] = tested on: human lung carcinoma (A549) cell line; assay: MTT cytotoxicity assay; type: cell-based; conditions: A549, 72 h, read-out: IC50 (μg/mL) on cell lines A549
In short: (§1)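 Cells were grown in DMEM with 10% FBS and 1% antibiotics at 37°C under 5% CO2 and seeded in 96-well plates at 5 × 10^4 cells/well (A549: 5 × 10^3) until confluent. Free or SLN-encapsulated compound was added for 72 h. After a PBS wash, MTT (25 μg/mL) was given for 2 h, formazan was dissolved in DMSO and read at 550 nm. IC50 came from a four-parameter logistic fit; n = 6.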

[3] = tested on: human hepatocellular liver carcinoma (HepG2) cell line; assay: MTT cytotoxicity assay; type: cell-based; conditions: HepG2, 72 h, read-out: IC50 (μg/mL) on cell lines HepG2
In short: as §1

[4] = tested on: human breast adenocarcinoma with estrogen receptor (MCF7) cell line; assay: MTT cytotoxicity assay; type: cell-based; conditions: MCF7, 72 h, read-out: IC50 (μg/mL) on cell lines MCF7
In short: as §1

[5] = tested on: human breast adenocarcinoma (MDA-MB-231) cell line; assay: MTT cytotoxicity assay; type: cell-based; conditions: MDA-MB-231, 72 h, read-out: IC50 (μg/mL) on cell lines MDA-MB-231
In short: as §1

[6] = tested on: human oral squamous cell carcinoma (Ca9-22) cell line; assay: MTT cytotoxicity assay; type: cell-based; conditions: Ca9-22, 72 h, read-out: IC50 (μg/mL) on cell lines Ca9-22
In short: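 Ca9-22 cells grown in DMEM with 10% FBS and 1% antibiotics at 37°C, 5% CO2. Seeded at 5 × 10^4 cells/well and grown to confluence. Free or SLN-encapsulated test compound (added solution at 40 μg/mL) applied for 72 hours. After a PBS wash, MTT (25 μg/mL) for 2 h, then DMSO. Absorbance read at 550 nm; IC50 from a four-parameter logistic fit.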

In vitro release study = type: physicochemical; conditions: pH 7.4 PBS containing 1% F-127
In short: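 Dialysis bags (MWCO 12,000–14,000 Da, pre-soaked 12 h in water) held 1 mL SLN suspension in 100 mL pH 7.4 phosphate buffer with 1% Pluronic F-127 (sink) at 37°C. At intervals, 1 mL receiver aliquots were withdrawn and replaced with fresh medium. Drug was quantified by C18 HPLC with electrochemical detection. Release percentage was fitted to kinetic models; n = 4.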

[7] = In vivo pharmacokinetics after intravenous bolus; parameters: species or system Wistar rats; conditions: male, Wistar, rat, plasma, 4.7 mg/kg
In short: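 Fasted male Wistar rats (200–250 g) under urethane anaesthesia received a jugular vein injection of 4.7 mg/kg. The free-drug solution was in ethanol/PEG 400/tetraglycol/water. Heart blood (0.3 mL) was taken at set times, and plasma was extracted with dichloromethane using diclofenac as internal standard, then analysed by HPLC-ECD. A compartment model was fitted; AUC0–∞ by trapezoidal rule plus extrapolation, Cl = dose/AUC0–∞; n = 3.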

[8] = Biodistribution in tissues and organs after intravenous administration; type: in vivo; conditions: Wistar rats, 4.7 mg/kg intravenous, 30 minutes
[9] = Solubility of PK-L4 in aqueous and receptor media; type: physicochemical; conditions: compared: pH 7.4 PBS, pH 7.4 PBS containing 1% F-68, pH 7.4 PBS containing 1% F-127
[10] = cited from earlier work; remark: listed apart in the source

Best-fitting release kinetics model (In vitro release study) | AUC(0-inf) [7] | MRT [7] | Vd [7] | clearance [7] | half-life ([7]; half-life alpha, after intravenous bolus, rat plasma) | SMILES | half-life in plasma [1] | IC50 [2] | IC50 [3] | IC50 [4] | IC50 [5] | IC50 [6] | Main sites of PK-L4 deposition in tissues [8] | Solubility of PK-L4 in receptor media [9] | Solubility in water and biocompatible media [10]
 |  |  |  |  |  | COc1cc(NS(C)(=O)=O)ccc1Nc1c2ccccc2nc2ccccc12 [Amsacrine] | 20 to 30 min |  |  |  |  |  |  |  | 
 |  |  |  |  |  | COc1cccc2c1C(=O)c1c(O)c3c(c(O)c1C2=O)C[C@@](O)(C(=O)CO)C[C@@H]3O[C@H]1C[C@H](N)[C@H](O)[C@H](C)O1 [Doxorubicin solution, reference compound] |  | 0.4 µg/mL (≈ 0.736 µM) | 0.11 µg/mL (≈ 0.202 µM) | 0.43 µg/mL (≈ 0.791 µM) | 0.51 µg/mL (≈ 0.938 µM) | 0.14 µg/mL (≈ 0.258 µM) |  |  | 
Higuchi order | 1160 ± 87 ng·h/mL | 61 ± 8.7 min | 4.12 ± 0.395 L/kg | 67.9 mL/min/kg | 4.68 ± 1.38 min | COc1ccc(Nc2c3ccccc3nc3occ(Cl)c23)cc1 [PK-L4, 3-Chloro-4-[(4-methoxyphenyl)amino]furo[2,3-b]quinoline] |  | 0.11 µg/mL (≈ 0.339 µM) | 0.04 µg/mL (≈ 0.123 µM) | 8.47 µg/mL (≈ 26.1 µM) | 2.14 µg/mL (≈ 6.59 µM) | 0.04 µg/mL (≈ 0.123 µM) | mainly located in the spine, followed by the lungs, brain, small intestine, and heart | pH 7.4 PBS containing 1% F-127 exhibited the best solubility | water insoluble

Source: publication PMC3457677 (International Journal of Nanomedicine, 2012)
